Laboratory results reported in publication PMC6528680 (Journal of natural products, 2019).
Where two headings read alike, the source gives them in different places. Marks after values point to notes of the source that are not given here. Each block holds one molecule with its values, some of them ahead of it.

Key:
recombinant human HPSE = target: T1, recombinant human HPSE (Homo sapiens, UniProt Q9Y251); test: GUSB-specificity of substrate deconjugation; assay type: biochemical; settings: 37°C, 50 mM sodium acetate buffer pH 5
T1 sequence (Q9Y251 158-543 limits assumed): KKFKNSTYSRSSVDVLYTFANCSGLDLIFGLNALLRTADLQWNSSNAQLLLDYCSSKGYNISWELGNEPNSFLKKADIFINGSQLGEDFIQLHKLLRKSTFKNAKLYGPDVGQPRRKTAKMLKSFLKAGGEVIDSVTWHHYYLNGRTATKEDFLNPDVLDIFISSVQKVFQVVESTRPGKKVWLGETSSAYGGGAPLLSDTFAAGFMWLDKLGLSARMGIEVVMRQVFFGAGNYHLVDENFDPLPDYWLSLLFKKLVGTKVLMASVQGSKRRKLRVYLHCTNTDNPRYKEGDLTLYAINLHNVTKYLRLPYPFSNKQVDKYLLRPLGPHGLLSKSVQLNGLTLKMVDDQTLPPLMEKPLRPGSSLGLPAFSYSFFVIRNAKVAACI
T1 sequence (Q9Y251 36-109 limits assumed): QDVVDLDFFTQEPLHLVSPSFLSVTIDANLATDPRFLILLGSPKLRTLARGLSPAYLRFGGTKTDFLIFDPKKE
Method in brief: (§1)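 Recombinant human GUSB, HPSE or KL, normalized to molarity, was incubated 30–60 min at 37°C in 50 mM sodium acetate pH 5 with 4-methylumbelliferyl-glucuronide or phenolphthalein-glucuronide at above-Km concentrations. Reactions were quenched. Product was quantified against 4-MU or phenolphthalein standard curves by fluorescence (Ex 360/Em 470 nm) or absorbance at 540 nm. Rates are given as nmol product per enzyme amount per min.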

recombinant human GUSB = target: T2, recombinant human GUSB (Homo sapiens, UniProt P08236); test: GUSB-specificity of substrate deconjugation; assay type: biochemical; settings: 37°C, 50 mM sodium acetate buffer pH 5
T2 sequence (P08236 23-651): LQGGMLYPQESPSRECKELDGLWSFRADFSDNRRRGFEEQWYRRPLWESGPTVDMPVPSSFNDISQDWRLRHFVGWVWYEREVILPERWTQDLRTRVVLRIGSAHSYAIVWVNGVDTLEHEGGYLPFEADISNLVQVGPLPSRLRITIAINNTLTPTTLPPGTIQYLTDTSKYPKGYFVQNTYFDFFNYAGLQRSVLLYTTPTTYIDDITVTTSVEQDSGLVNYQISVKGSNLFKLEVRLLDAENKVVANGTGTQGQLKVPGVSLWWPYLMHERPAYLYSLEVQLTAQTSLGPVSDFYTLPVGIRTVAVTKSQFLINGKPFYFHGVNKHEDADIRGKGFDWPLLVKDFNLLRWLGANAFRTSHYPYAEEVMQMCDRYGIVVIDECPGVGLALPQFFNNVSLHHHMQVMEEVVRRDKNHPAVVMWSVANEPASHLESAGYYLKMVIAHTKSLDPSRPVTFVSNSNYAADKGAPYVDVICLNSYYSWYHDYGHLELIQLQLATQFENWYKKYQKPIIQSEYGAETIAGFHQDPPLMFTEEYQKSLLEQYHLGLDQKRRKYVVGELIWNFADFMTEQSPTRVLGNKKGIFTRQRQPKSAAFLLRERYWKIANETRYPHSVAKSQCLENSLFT
Method in brief: as §1

recombinant human KL = target: T3, recombinant human KL (Homo sapiens, UniProt Q9UEF7); test: GUSB-specificity of substrate deconjugation; assay type: biochemical; settings: 37°C, 50 mM sodium acetate buffer pH 5
T3 sequence (Q9UEF7 34-1012): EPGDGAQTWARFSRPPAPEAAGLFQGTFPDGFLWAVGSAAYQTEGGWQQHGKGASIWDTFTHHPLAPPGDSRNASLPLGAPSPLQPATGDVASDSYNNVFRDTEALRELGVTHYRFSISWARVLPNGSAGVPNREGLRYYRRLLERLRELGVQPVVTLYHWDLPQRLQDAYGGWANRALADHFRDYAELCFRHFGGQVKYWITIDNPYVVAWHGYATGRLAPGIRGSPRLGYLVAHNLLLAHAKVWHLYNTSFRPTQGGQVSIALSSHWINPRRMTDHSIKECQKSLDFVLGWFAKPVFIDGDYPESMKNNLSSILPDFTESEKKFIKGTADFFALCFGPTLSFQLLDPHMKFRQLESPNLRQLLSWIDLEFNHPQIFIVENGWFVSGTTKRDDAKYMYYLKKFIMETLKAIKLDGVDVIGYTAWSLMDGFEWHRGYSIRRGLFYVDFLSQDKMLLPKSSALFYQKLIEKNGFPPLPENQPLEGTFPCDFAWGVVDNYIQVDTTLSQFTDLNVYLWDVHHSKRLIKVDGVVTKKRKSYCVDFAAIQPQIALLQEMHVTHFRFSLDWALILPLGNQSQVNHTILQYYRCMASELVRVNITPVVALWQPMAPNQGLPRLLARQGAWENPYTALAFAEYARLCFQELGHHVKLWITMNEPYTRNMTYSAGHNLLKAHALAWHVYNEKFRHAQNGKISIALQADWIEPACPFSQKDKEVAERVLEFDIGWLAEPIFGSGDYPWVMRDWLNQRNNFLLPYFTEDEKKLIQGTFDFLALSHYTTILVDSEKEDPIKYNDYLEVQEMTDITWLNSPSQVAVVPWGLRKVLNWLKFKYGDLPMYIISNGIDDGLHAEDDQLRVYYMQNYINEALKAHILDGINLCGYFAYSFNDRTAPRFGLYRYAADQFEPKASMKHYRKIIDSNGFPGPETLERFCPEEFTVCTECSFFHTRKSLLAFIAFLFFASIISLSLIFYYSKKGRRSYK
Method in brief: as §1

[1] = assay type: in vivo; settings: C57BL/6J mice
[2] = assay type: in vivo, mice (C57BL/6J, C3H/HeJ, mps/mps)
Method in brief: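 Test compound dosed IP at 100 mg/kg in DMSO to 15-week female BL/6J, female HeJ and male mps/mps mice (n=3–5/group). Blood and marrow were taken under isoflurane at 20 min. Marrow pellets were resuspended in 50 mM sodium acetate pH 5 and held 2 h on ice, then supernatants were kept. Serum was acidified to pH 5, and aglycone and glucuronide were measured by HLB solid-phase extraction and LC/MS. Mean ± SEM.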

[3] = assay type: in vivo, mice (C57BL/6J, C3H/HeJ)
Method in brief: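 Oral gavage of 500 mg/kg in DMSO to C57BL/6J and C3H/HeJ mice (n=3–4/group), with sampling at 30 min under isoflurane. Marrow pellets were suspended in 50 mM sodium acetate pH 5 for 2 h on ice and centrifuged. Serum was acidified to pH 5 with HCl before HLB extraction and LC/MS. Marrow concentrations were corrected to pellet volume, assuming density 1.06 g/ml. Mean ± SEM.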

RAW 264.7 cells = test: RAW 264.7 cell viability; assay type: cell-based, murine; settings: at approximately 3 μM; data not shown
GUSB [4] = target: T4, GUSB (Mus musculus, UniProt P12265); assay type: in vivo, C57BL/6J mice; settings: SL 1 g/kg IP 1 h before oral curcumin 500 mg/kg
T4 sequence (P12265 23-648): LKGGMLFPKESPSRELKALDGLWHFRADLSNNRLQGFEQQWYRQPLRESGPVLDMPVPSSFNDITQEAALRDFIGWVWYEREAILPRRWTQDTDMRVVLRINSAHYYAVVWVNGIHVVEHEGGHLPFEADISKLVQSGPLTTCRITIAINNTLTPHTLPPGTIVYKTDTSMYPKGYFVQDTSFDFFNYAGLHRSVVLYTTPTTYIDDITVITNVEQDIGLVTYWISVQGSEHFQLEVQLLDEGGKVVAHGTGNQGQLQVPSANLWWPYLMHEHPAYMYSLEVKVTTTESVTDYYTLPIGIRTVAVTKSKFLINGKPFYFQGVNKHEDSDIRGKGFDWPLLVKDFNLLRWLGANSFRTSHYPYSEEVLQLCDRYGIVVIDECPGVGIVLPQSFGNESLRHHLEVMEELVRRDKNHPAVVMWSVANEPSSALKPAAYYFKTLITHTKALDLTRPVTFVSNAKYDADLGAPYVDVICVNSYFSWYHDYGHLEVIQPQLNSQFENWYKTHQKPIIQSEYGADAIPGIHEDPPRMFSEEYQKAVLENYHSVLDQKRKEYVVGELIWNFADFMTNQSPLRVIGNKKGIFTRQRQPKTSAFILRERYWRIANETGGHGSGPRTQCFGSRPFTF
Method in brief: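 Mice were pretreated with saccharolactone (1 g/kg in saline, IP) 1 h before oral gavage of 500 mg/kg curcumin in DMSO. Serum (clotted 10 min RT, 8,000 g 10 min) and marrow were taken at 30 min. Marrow was resuspended in 50 mM sodium acetate pH 5 and held 2 h on ice. Aglycone curcumin and curcumin-glucuronide were measured by LC/MS after HLB extraction.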

GUSB [5] = target: T4, GUSB; test: Ex vivo saccharolactone added to marrow suspensions from curcumin-treated mice; assay type: biochemical, C57BL/6J mice; settings: 10 mM SL in sodium acetate buffer
Method in brief: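 Female 4-week C57BL/6J mice were gavaged with 500 mg/kg oral curcumin in DMSO. Leg marrow was spun out (10,000 g, 15 s) at 30 min and resuspended in 50 mM sodium acetate pH 5 with or without 10 mM saccharolactone. It was held 2 h on ice, then supernatants were taken. Aglycone and glucuronide were quantified by LC/MS (HLB extraction, C18, SRM) as % of total curcumin. n=3–4/group.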

GUSB [6] = target: T4, GUSB; assay type: biochemical, C57BL/6NJ mice; settings: SL 10 mM, 10 μM curcumin-glucuronide, 2 h, 37°C

Rate of cleavage by HPSE (recombinant human HPSE): 0.14 nmol PheP/nmol enzyme/min
Rate of cleavage by GUSB (recombinant human GUSB): 23.5 nmol PheP/nmol enzyme/min
Rate of cleavage by KL (recombinant human KL): 1.0 nmol PheP/nmol enzyme/min
Structure (SMILES): O=C1OC(c2ccc(O)cc2)(c2ccc(O[C@@H]3O[C@H](C(=O)O)[C@@H](O)[C@H](O)[C@H]3O)cc2)c2ccccc21 (stereo partly shown) [glucuronidated PheP, Phenolphthalein-glucuronide]

Aglycone curcumin as share of total curcumin in serum ([1]; 30 min post oral dose, n=11): 0.24% ± 0.07%
Aglycone curcumin as share of total curcumin in lyophilized whole bone marrow ([1]; post oral dose, n=8): 0.77% ± 0.21%
Aglycone curcumin as share of circulating total curcumin ([2]; BL/6J serum, IP curcumin): < 4%
Aglycone curcumin as share of total in ex vivo bone marrow suspensions ([2]; BL/6J, IP curcumin): 51 % of total
Bone marrow aglycone curcumin (% of total curcumin) lower vs BL/6J ([2]; HeJ mice, IP curcumin): 73%
Bone marrow aglycone curcumin (% of total curcumin) decrease vs BL/6J ([2]; mps/mps mice, IP curcumin): 88%
Increase of circulating curcumin concentrations vs BL/6J ([2]; mps/mps mice, IP curcumin): 3.2 fold
Concentration in serum ([2]; mps/mps, 20 min after IP 100 mg/kg curcumin, mean (SEM)): 22.8 (6.9)^a,b μM
Aglycone curcumin as share of total curcumin in perfusing serum ([3]; 30 min post oral dose, C57BL/6J): 0.1–0.2 % of total curcumin
Concentration in serum ([3]; C3H/HeJ, 30 min after oral 500 mg/kg curcumin, mean (SEM)): nd (≤0.01) μM
Absolute and relative amounts of marrow aglycone curcumin lower in HeJ vs BL/6J ([3]; oral 500 mg/kg curcumin, 30 min): 59–65%
Structure (SMILES): COc1cc(/C=C/C(=O)CC(=O)/C=C/c2ccc(O)c(OC)c2)ccc1O [aglycone curcumin, curcumin]
Effect on RAW 264.7 cell viability (RAW 264.7 cells): did not alter

Rate of cleavage by HPSE (recombinant human HPSE; without effect): < 0.007 nmol 4-MU/nmol enzyme/min
Rate of cleavage by GUSB (recombinant human GUSB): 2.64 nmol 4-MU/pmol enzyme/min
Rate of cleavage by KL (recombinant human KL; without effect): < 0.007 nmol 4-MU/nmol enzyme/min
Structure (SMILES): Cc1cc(=O)oc2cc(O[C@@H]3O[C@H](C(=O)O)[C@@H](O)[C@H](O)[C@H]3O)ccc12 [glucuronidated 4-MU, 4-methylumbelliferyl-glucuronide]

Structure (SMILES): O.O=C(O)[C@@H](O)[C@H]1OC(=O)[C@H](O)[C@H]1O [saccharolactone, D-Saccharic acid 1,4-lactone monohydrate]
Aglycone curcumin levels in marrow suspensions after in vivo inhibitor treatment (GUSB [4]): no longer detectable
Effect on serum levels of aglycone curcumin (GUSB [4]; data not shown): unchanged
Aglycone curcumin in marrow suspensions with inhibitor added ex vivo (GUSB [5]): not detected
Effect on deconjugation of GC in marrow-conditioned media (GUSB [6]): inhibitable
